Reference: paper PMC6702080 (Nature chemical biology, 2019)
Where two headings read alike, the source gives them in different places. Each block holds one compound with its values, some of them ahead of it.

Columns and labels:
PCBP1–BolA2 complex = PCBP1–BolA2 complex (Homo sapiens, UniProt Q15365+Q9H3K6); assay: Co-immunoprecipitation of PCBP1 with BolA2-Flag from HEK293 cell lysates; settings: 1 mM DTT as alternative reducing agent instead of 5 mM GSH in IP buffer
PCBP1 KH3 domain (WT) [1] = target: T1, PCBP1 KH3 domain (WT) (Homo sapiens, UniProt Q15365); assay: Fe; type: binding; settings: for Kd: read-out: KD of Fe(II) for wild-type KH3
Target sequence in this assay (Q15365 279-356 limits assumed): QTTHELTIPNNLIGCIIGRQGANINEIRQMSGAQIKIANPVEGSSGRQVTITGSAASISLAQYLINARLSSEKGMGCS

[2] = target: PCBP1 KH3 domain C293S variant; assay: Fe; type: binding, human; settings: read-out: KD of Fe(II) for C293S KH3
Summary of the method: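 Fe(II) binding followed as the fall in apo-indicator absorbance (366 nm, shifting toward 325 nm on metal binding). KD from competition; means ± SD, n = 4 independent experiments.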

[3] = cited from earlier work
PCBP1 KH3 domain [4] = target: T2, PCBP1 KH3 domain (Homo sapiens, UniProt Q15365); settings: 10 μM Fe(II) versus no iron
T2 sequence (Q15365 279-356 limits assumed): as above

PCBP1 KH3 domain [5] = target: T2, PCBP1 KH3 domain; settings: 100 μM 35S-GSH
PCBP1 KH3 domain (WT) [6] = target: T1, PCBP1 KH3 domain (WT); settings: wild-type KH3, 100 μM 35S-GSH, +/- 100 μM FeSO4
Target sequence in this assay (Q15365 287-356 limits assumed): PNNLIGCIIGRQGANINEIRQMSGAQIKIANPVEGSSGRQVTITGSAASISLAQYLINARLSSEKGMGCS

PCBP1 KH3 domain [7] = target: T2, PCBP1 KH3 domain; assay: biochemical; settings: 200 nM labeled KH3
BolA2–KH3 complex = BolA2–KH3 complex (Homo sapiens, UniProt Q15365); assay: biochemical
Chain of BolA2–KH3 complex (Q15365 279-356): as the sequence (Q15365 279-356 limits assumed) above
Chain of BolA2–KH3 complex (Q9H3K6 whole entry partner): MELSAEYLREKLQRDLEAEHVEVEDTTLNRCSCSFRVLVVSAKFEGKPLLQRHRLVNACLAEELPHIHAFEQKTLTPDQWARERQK

Chain of PCBP1–BolA2 complex (Q15365 whole entry, the tested form may be a part): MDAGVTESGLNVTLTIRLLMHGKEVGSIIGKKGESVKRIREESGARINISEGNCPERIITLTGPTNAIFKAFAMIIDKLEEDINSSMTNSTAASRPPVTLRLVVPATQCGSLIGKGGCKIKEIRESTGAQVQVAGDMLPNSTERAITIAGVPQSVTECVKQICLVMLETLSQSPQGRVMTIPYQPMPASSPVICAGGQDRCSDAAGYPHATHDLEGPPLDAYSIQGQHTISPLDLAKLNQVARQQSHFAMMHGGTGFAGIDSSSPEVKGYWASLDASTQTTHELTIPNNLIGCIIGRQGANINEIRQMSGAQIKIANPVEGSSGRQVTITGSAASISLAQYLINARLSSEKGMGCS
Chain of PCBP1–BolA2 complex (Q9H3K6 whole entry, the tested form may be a part): as the sequence (Q9H3K6 whole entry partner) above

stabilization of PCBP1–BolA2 complexes (PCBP1–BolA2 complex): did not result in stabilization
Structure (SMILES): O[C@@H](CS)[C@@H](O)CS (racemic) [dithiothreitol]

fold increase of affinity of KH3 for Fe(II) by GSH (PCBP1 KH3 domain (WT) [1]; 5 mM GSH versus no GSH): ~ 5 fold
Kd (PCBP1 KH3 domain (WT) [1]; 0 mM GSH (absence of glutathione)): 4.2 ± 0.7 µM
Kd (PCBP1 KH3 domain (WT) [1]; 5 mM GSH): 0.8 ± 0.1 µM
Kd ([2]; 0 mM GSH): 16.4 ± 2.7 µM
Kd ([2]; 5 mM GSH): 9.4 ± 1.3 µM
Structure (SMILES): O=S(=O)([O-])[O-].[Fe+2] [Fe(II), FeSO4]

Structure (SMILES): [Mn+2] [manganese]
fold lower affinity for GSH than Fe(II) [3]: > 100 fold

Structure (SMILES): N[C@@H](CCC(=O)N[C@@H](CS)C(=O)NCC(=O)O)C(=O)O [GSH, glutathione]
fold higher affinity of GSH for KH3 with iron (PCBP1 KH3 domain [4]): ~5 fold
GSH binding of wild-type KH3 relative to control IPs (PCBP1 KH3 domain [5]): 5 fold
increase of GSH binding in the presence of Fe(II) (PCBP1 KH3 domain (WT) [6]): 2 fold
Kd (PCBP1 KH3 domain [7]; KD of GSH for KH3, buffer containing 10 μM Fe(II) (FeSO4)): 80 ± 10 µM
Kd (PCBP1 KH3 domain [7]; apparent KD of GSH for KH3, buffers without iron): 390 ± 50 µM
Kd (BolA2–KH3 complex): 86 ± 25 µM
